# Measured values collected from several papers.
# Lines come from different studies, so protocols differ.
# Target: Mitogen-activated protein kinase kinase kinase 2 (MAP3K2, Homo sapiens, UniProt Q9Y2U5)
# One construct used (Q9Y2U5 1-619): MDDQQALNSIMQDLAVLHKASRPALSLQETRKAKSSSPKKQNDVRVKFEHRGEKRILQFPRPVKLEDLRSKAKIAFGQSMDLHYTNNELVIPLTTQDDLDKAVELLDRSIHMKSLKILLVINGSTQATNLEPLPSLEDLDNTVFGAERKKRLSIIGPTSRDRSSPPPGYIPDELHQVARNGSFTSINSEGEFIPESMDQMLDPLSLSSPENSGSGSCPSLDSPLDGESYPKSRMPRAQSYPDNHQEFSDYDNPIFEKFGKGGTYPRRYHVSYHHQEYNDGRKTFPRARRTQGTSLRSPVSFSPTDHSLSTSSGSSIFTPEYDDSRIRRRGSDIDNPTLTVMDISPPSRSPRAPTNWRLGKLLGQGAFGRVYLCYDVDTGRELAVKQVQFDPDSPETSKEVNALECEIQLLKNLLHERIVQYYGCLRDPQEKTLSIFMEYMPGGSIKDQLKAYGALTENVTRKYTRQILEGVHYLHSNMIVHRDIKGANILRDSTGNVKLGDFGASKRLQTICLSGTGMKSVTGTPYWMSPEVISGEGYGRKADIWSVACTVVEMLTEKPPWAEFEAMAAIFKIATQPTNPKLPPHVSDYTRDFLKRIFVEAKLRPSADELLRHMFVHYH
Structure (SMILES),effect on,method,concentration,remaining binding [%]
O=C(c1ccc(Nc2ncc(Cl)c(-c3cc4ccccc4s3)n2)cc1)N1CCC(N2CCCC2)CC1,binding,competition with immobilised ligand,1 µM,20
Cc1nc(N2CC[C@@H](O)C2)ncc1-c1cc(C(F)(F)F)cc2[nH]ncc12,binding,competition with immobilised ligand,1 µM,60
O=C(Nc1c[nH]nc1C(=O)NC1CCNCC1)c1cc(F)cc(F)c1,binding,competition with immobilised ligand,1 µM,94
C=CC(=O)N1CCC(C(=O)NCC(=O)N2CCN(c3nc(-c4cnc(N)nc4C(F)F)nc(N4CCOCC4)n3)CC2)CC1,binding,competition with immobilised ligand,1 µM,69
COc1cnc(Nc2cccc(S(N)(=O)=O)c2)nc1N1CCN(c2ccccc2)C(=O)C1,binding,competition with immobilised ligand,1 µM,74
CN(C)CC#Cc1ccc(OCCCc2sc(N3CCc4cccc(C(=O)Nc5nc6ccccc6s5)c4C3)nc2C(=O)O)c(F)c1,cell-free assay,competition with immobilised ligand,1 µM,75
COc1ncc2cc3ccccc3nc2c1C#N,cell-free assay,competition with immobilised ligand,5 µM,91
CC1CCCN1c1nccc(-c2cnn3ncccc23)n1 (stereo not drawn),binding,,1 µM,98
O=C(c1ccc(Nc2nccc(-c3cc4ccccc4s3)n2)cc1)N1CCC(N2CCCC2)CC1,binding,competition with immobilised ligand,1 µM,43
c1cnn2ncc(-c3ccnc(N4CCC45COC5)n3)c2c1,binding,,1 µM,58
O=C(Nc1cccnn1)N1CCC(=Cc2cccc(Oc3ccc(C(F)(F)F)cn3)c2)CC1,cell-free assay,competition with immobilised ligand,1 µM,100
CNC(=O)[C@@H]1CC[C@@H](n2c(-c3ccc4cnccc4c3)nc3ccc(C(=O)NCc4cccc(C(N)=O)c4)cc32)C1,binding,competition with immobilised ligand,1 µM,86
O=C(O)[C@@H]1[C@@H](Cn2nnc3ccccc3c2=O)CC[C@H]1C(=O)c1ccc(OCCC2CCOCC2)cc1,cell-free assay,competition with immobilised ligand,1 µM,100
N[C@@H]1CCN(c2nccc(-c3cnn4ncccc34)n2)C1,binding,,1 µM,100
O=C(c1ccc(Nc2ncc(Cl)c(-c3ccc(Cl)s3)n2)cc1)N1CCC(N2CCCC2)CC1,binding,competition with immobilised ligand,1 µM,4.9
C[C@H]1CCN(c2nccc(-c3cnn4ncccc34)n2)C1,binding,,1 µM,81
C[C@@H]1CN(c2cc(-c3nn(C)c4ccc(OC5(C)CC5)cc34)ncn2)C[C@H](C)O1,cell-free assay,competition with immobilised ligand,1 µM,83
CN(CCCC(F)(F)F)c1nccc(-c2cnn3ncccc23)n1,binding,,1 µM,96
C[C@@H](c1ccc(-n2cnc3c(N)ncnc32)cc1)N1CCc2nn(C)c(Cc3ccccc3)c2C1=O,binding,competition with immobilised ligand,0.1 µM,57
CCC(=N\O)/C(C)=C/c1ccc(F)cc1,cell-free assay,competition with immobilised ligand,1 µM,85
CN(C)c1nccc(-c2cnc3ncccn23)n1,binding,,1 µM,73
